Measured values as given in ChEMBL document CHEMBL2413042, “Design, synthesis and evaluation of dialkyl 4-(benzo[d][1,3]dioxol-6-yl)-1,4-dihydro-2,6-dimethyl-1-substituted pyridine-3,5-dicarboxylates as potential anticonvulsants and their molecular properties prediction” (Eur J Med Chem, 2013).
Values after ≈ are worked out from the molar mass of the structure shown. Active and inactive are the calls of the source. The rule behind the calls is not given here.

Columns and labels:
Rattus norvegicus [1] = test: Anticonvulsant activity in Wistar albino rat assessed as protection against subcutaneous pentylenetetrazole-induced mortality at 50 mg/kg, po administered 1 hr prior to pentylenetetrazole challenge measured for 300 secs relative to control; type: functional
In short: (§1)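 Male Wistar albino rats, six per group. Test agents were given orally as suspensions in 0.5% sodium carboxymethylcellulose; the reference was given i.p.; the vehicle group served as control. Pentylenetetrazole 80 mg/kg was given s.c. 1 h later. Onset of clonic convulsions and protection against mortality were recorded, with a 300 sec maximum latency. Mean±SEM; one-way ANOVA with Dunnett's test.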

Rattus norvegicus [2] = test: Anticonvulsant activity in Wistar albino rat assessed as time of onset of subcutaneous pentylenetetrazole-induced clonic convulsion at 50 mg/kg, po administered 1 hr prior to pentylenetetrazole challenge measured for 300 secs (reference value: 83 +/- 4 secs); type: functional
[3] = tested on: Radical scavenging activity; test: Antioxidant activity assessed as DPPH free radical scavenging activity under dark condition after 30 mins; type: functional
In short: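 Test compound in ethanol (10, 50, 100, 250, 500 μg/ml solutions) was added to 0.004% DPPH in methanol. The mixture was kept in the dark for 30 min and absorbance was read at 517 nm. Percent radical inhibition was calculated, with ascorbic acid as reference, and IC50 was derived.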

Rattus norvegicus [4] = test: Anticonvulsant activity in Wistar albino rat assessed as protection against maximum electric shock-induced hind limb tonic extension at 50 mg/kg, po administered 1 hr followed by maximum electric shock induction relative to control; type: functional, Hindlimb
In short: (§2)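 Male Wistar albino rats, six per group, were given test compound orally as a suspension in 0.5% sodium carboxymethylcellulose. Controls received vehicle; phenytoin 30 mg/kg was given orally. One hour after dosing, 150 mA was applied for 0.2 sec through corneal electrodes. Duration of hind limb tonic extension was recorded. Values are mean±SEM; ANOVA with Dunnett's test vs control.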

Mus musculus = test: Antinociceptive activity in Swiss albino mouse assessed as reduction of capsaicin-induced flinching at 10 mg/kg, po administered 1 hr followed by capsaicin challenge; type: functional; design: scale not given: the % may be the effect or the level left
In short: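 Male Swiss mice (18-22 g), six per group, were dosed by oral gavage with compound in 0.5% sodium carboxymethylcellulose. One hour later, capsaicin (1 nmol/paw, 20 μl) was injected intraplantar into the right hind paw. Flinches of the injected paw were counted for 5 min. Values are mean±SEM; ANOVA with Dunnett's test vs vehicle control.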

Rattus norvegicus [5] = test: Anticonvulsant activity in Wistar albino rat assessed as protection against maximum electric shock-induced hind limb tonic extension administered 1 hr followed by maximum electric shock induction; type: functional, organism-based; conditions: Hindlimb; in short: as §2
Rattus norvegicus [6] = test: Anticonvulsant activity in Wistar albino rat assessed as protection against subcutaneous pentylenetetrazole-induced mortality at 30 mg/kg administered 1 hr prior to pentylenetetrazole challenge measured for 300 secs relative to control; type: functional
Rattus norvegicus [7] = test: Anticonvulsant activity in Wistar albino rat assessed as time of onset of subcutaneous pentylenetetrazole-induced clonic convulsion at 30 mg/kg administered 1 hr prior to pentylenetetrazole challenge measured for 300 secs (reference value: 83 +/- 4 secs); type: functional
Rattus norvegicus [8] = test: Anticonvulsant activity in Wistar albino rat assessed as protection against maximum electric shock-induced hind limb tonic extension at 30 mg/kg administered 1 hr followed by maximum electric shock induction relative to control; type: functional, Hindlimb
In short: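 Male Wistar albino rats, six per group, dosed orally as a suspension in 0.5% sodium carboxymethylcellulose, with a vehicle control group. One hour later, 150 mA for 0.2 sec was applied through corneal electrodes. Duration of hind limb tonic extension was recorded, and abolition or reduction of extension was scored against control. Mean±SEM; one-way ANOVA with Dunnett's test.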

Rattus norvegicus [9] = test: Anticonvulsant activity in Wistar albino rat assessed as protection against maximum electric shock-induced hind limb tonic extension at 30 mg/kg, po administered 1 hr followed by maximum electric shock induction relative to control; type: functional, Hindlimb; in short: as §2
Rattus norvegicus [10] = test: Anticonvulsant activity in Wistar albino rat assessed as time of onset of subcutaneous pentylenetetrazole-induced clonic convulsion at 5 mg/kg, ip administered 1 hr prior to pentylenetetrazole challenge measured for 300 secs (reference value: 83 +/- 4 secs); type: functional; in short: as §1
Rattus norvegicus [11] = test: Anticonvulsant activity in Wistar albino rat assessed as protection against subcutaneous pentylenetetrazole-induced mortality at 25 mg/kg, po administered 1 hr prior to pentylenetetrazole challenge measured for 300 secs relative to control; type: functional; in short: as §1
Rattus norvegicus [12] = test: Anticonvulsant activity in po dosed Wistar albino rat assessed as inhibition of subcutaneous pentylenetetrazole-induced seizure administered 1 hr prior to pentylenetetrazole challenge measured for 300 secs; type: functional, organism-based
Rattus norvegicus [13] = test: Anticonvulsant activity in po dosed Wistar albino rat assessed as protection against maximum electric shock-induced hind limb tonic extension administered 1 hr followed by maximum electric shock induction; type: functional, organism-based; conditions: Hindlimb; in short: as §2
Rattus norvegicus [14] = test: Anticonvulsant activity in po dosed Wistar albino rat assessed as protection against subcutaneous pentylenetetrazole-induced mortality administered 1 hr prior to pentylenetetrazole challenge measured for 300 secs; type: functional, organism-based
Rattus norvegicus [15] = test: Anticonvulsant activity in Wistar albino rat assessed as protection against maximum electric shock-induced hind limb tonic extension at 100 mg/kg, po administered 1 hr followed by maximum electric shock induction relative to control; type: functional, Hindlimb; in short: as §2
Rattus norvegicus [16] = test: Anticonvulsant activity in Wistar albino rat assessed as protection against maximum electric shock-induced hind limb tonic extension at 25 mg/kg, po administered 1 hr followed by maximum electric shock induction relative to control; type: functional, Hindlimb; in short: as §2
Rattus norvegicus [17] = test: Anticonvulsant activity in Wistar albino rat assessed as time of onset of subcutaneous pentylenetetrazole-induced clonic convulsion at 100 mg/kg, po administered 1 hr prior to pentylenetetrazole challenge measured for 300 secs (reference value: 83 +/- 3.8 secs); type: functional
Rattus norvegicus [18] = test: Anticonvulsant activity in Wistar albino rat assessed as protection against subcutaneous pentylenetetrazole-induced mortality at 100 mg/kg, po administered 1 hr prior to pentylenetetrazole challenge measured for 300 secs relative to control; type: functional; in short: as §1
Rattus norvegicus [19] = test: Anticonvulsant activity in Wistar albino rat assessed as time of onset of subcutaneous pentylenetetrazole-induced clonic convulsion at 25 mg/kg, po administered 1 hr prior to pentylenetetrazole challenge measured for 300 secs (reference value: 83 +/- 3.8 secs); type: functional

| SMILES | Activity (Rattus norvegicus [1]) | Time (Rattus norvegicus [2]) | IC50 [3] | Activity (Rattus norvegicus [4]) | other results |
| --- | --- | --- | --- | --- | --- |
| COC(=O)C1=C(C)N(c2ccc([N+](=O)[O-])cc2)C(C)=C(C(=O)OC)C1c1ccc2c(c1)OCO2 | 0% | 93 s | 1289 µg/mL (≈ 2760 µM) | 7.9% | – |
| COC(=O)C1=C(C)N(c2cccc([N+](=O)[O-])c2)C(C)=C(C(=O)OC)C1c1ccc2c(c1)OCO2 | 0% | 138 s | 521 µg/mL (≈ 1120 µM) | 11.1% | – |
| CCOC(=O)C1=C(C)N(c2ccc([N+](=O)[O-])cc2)C(C)=C(C(=O)OC)C1c1ccc2c(c1)OCO2 (stereo not given) | 33.3% | 225 s | 854 µg/mL (≈ 1780 µM) | 31.7% | Activity (Mus musculus): 4% |
| CCOC(=O)C1=C(C)N(c2cccc([N+](=O)[O-])c2)C(C)=C(C(=O)OCC)C1c1ccc2c(c1)OCO2 | 33.3% | 250 s | 363 µg/mL (≈ 734 µM) | 49.2% | – |
| COC(=O)C1=C(C)N(c2ccccc2)C(C)=C(C(=O)OC)C1c1ccc2c(c1)OCO2 | 0% | 200 s | 542 µg/mL (≈ 1290 µM) | 41.2% | Activity (Mus musculus): 0% |
| CCOC(=O)C1=C(C)N(c2ccccc2)C(C)=C(C(=O)OC)C1c1ccc2c(c1)OCO2 (stereo not given) | 0% | 221 s | 740 µg/mL (≈ 1700 µM) | 41.2% | – |
| COC(=O)C1=C(C)NC(C)=C(C(=O)OC(C)C)C1c1cccc2nonc12 (stereo not given) | – | – | – | – | Activity (Rattus norvegicus [5]): Active |
| COC(=O)C1=C(C)N(c2ccccc2[N+](=O)[O-])C(C)=C(C(=O)OC)C1c1ccc2c(c1)OCO2 | 0% | 174 s | 2354 µg/mL (≈ 5050 µM) | 33.3% | – |
| COC(=O)C1=C(C)NC(C)=C(C(=O)OC)C1c1ccccc1[N+](=O)[O-] [NIFEDIPINE] | – | – | – | – | Activity (Rattus norvegicus [6]): 33.3%; Time (Rattus norvegicus [7]): 215 s; Activity (Rattus norvegicus [8]): 66.6% |
| CCOC(=O)C1=C(C)N(c2ccccc2[N+](=O)[O-])C(C)=C(C(=O)OC)C1c1ccc2c(c1)OCO2 (stereo not given) | 33.3% | 251 s | 933 µg/mL (≈ 1940 µM) | 44.5% | – |
| O=C1NC(=O)C(c2ccccc2)(c2ccccc2)N1 [PHENYTOIN] | – | – | – | – | Activity (Rattus norvegicus [9]): 69.8% |
| COC(=O)C1=C(C)NC(C)=C(C(=O)OC)C1c1ccc2c(c1)OCO2 | 0% | 200 s | 604 µg/mL (≈ 1750 µM) | 27% | Activity (Mus musculus): 21% |
| CCOC(=O)C1=C(C)N(c2ccccc2[N+](=O)[O-])C(C)=C(C(=O)OCC)C1c1ccc2c(c1)OCO2 | 66.6% | 293 s | 874 µg/mL (≈ 1770 µM) | 60.3% | – |
| CCOC(=O)C1=C(C)N(c2ccc([N+](=O)[O-])cc2)C(C)=C(C(=O)OCC)C1c1ccc2c(c1)OCO2 | 66.6% | 237 s | 597 µg/mL (≈ 1210 µM) | 46% | – |
| CN1C(=O)CN=C(c2ccccc2)c2cc(Cl)ccc21 [DIAZEPAM] | – | – | – | – | Time (Rattus norvegicus [10]): 262 s |
| CCOC(=O)C1=C(C)N(c2ccccc2)C(C)=C(C(=O)OCC)C1c1ccc2c(c1)OCO2 | 66.6% | 275 s | 443 µg/mL (≈ 986 µM) | 46% | – |
| CCOC(=O)C1=C(C)NC(C)=C(C(=O)OC)C1c1ccc2c(c1)OCO2 (stereo not given) | 33.3% | 233 s | 467 µg/mL (≈ 1300 µM) | 28.5% | – |
| CCOC(=O)C1=C(C)NC(C)=C(C(=O)OCC)C1c1ccc2c(c1)OCO2 | 100% | >300 s | 375 µg/mL (≈ 1000 µM) | 59% | Activity (Rattus norvegicus [11]): 100%; inhibition (Rattus norvegicus [12]): Dose-dependent effect; Activity (Mus musculus): 8%; Activity (Rattus norvegicus [13]): Dose-dependent effect; Activity (Rattus norvegicus [14]): Dose-dependent effect; Activity (Rattus norvegicus [15]): 72%; Activity (Rattus norvegicus [16]): 41.6%; Time (Rattus norvegicus [17]): >300 s; Activity (Rattus norvegicus [18]): 0%; Time (Rattus norvegicus [19]): 194 s |
| CCOC(=O)C1=C(C)N(c2cccc([N+](=O)[O-])c2)C(C)=C(C(=O)OC)C1c1ccc2c(c1)OCO2 (stereo not given) | 0% | 136 s | 386 µg/mL (≈ 803 µM) | 28.5% | – |
| O=C1O[C@H]([C@@H](O)CO)C(O)=C1O [ASCORBIC ACID] | – | – | 32 µg/mL (≈ 182 µM) | – | – |
